Drawing on ChEMBL document CHEMBL1687719, “Absence of CD4+ T lymphocytes, CD8+ T lymphocytes, or B lymphocytes has different effects on the efficacy of posaconazole and benznidazole in treatment of experimental acute Trypanosoma cruzi infection” (2009), this text covers Activity, MST and survival for one compound.

Calls of active or inactive are those of the source. No cut-off for these calls is given here. A value given as a limit tells only on which side of the number the result lay.

For assay [1], the system named is Trypanosoma cruzi. Nature of the assay: Antitrypanosomal activity against Trypanosoma cruzi Y infected in CD4+ T-lymphocyte knockout C57BL/6 mouse assessed as reactivation of parasite in mouse at 100 mg/kg/day, po administered once daily for 20 consecutive days measured 11 days post infection. The class given is functional, organism-based. An outline of the steps:
(§1)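 Ip infection was 5,000 Y-strain blood trypomastigotes. Oral dosing at 100 mg/kg/day, once daily in gum arabic water, ran from 4 dpi for 20 days. Parasitemia was read by microscopy of fresh tail blood, daily from 4–16 dpi, then every other day to 60 dpi. Reactivation was scored as patent parasitemia returning after treatment ended.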

The subject of assay [2] is Trypanosoma cruzi. Nature of the assay: Antitrypanosomal activity against Trypanosoma cruzi Y infected in B-lymphocyte knockout C57BL/6 mouse assessed as number of mouse with reactivation of infection at 100 mg/kg/day, po administered once daily for 20 consecutive days measured 22 days post infection. The class given is functional, organism-based. The essentials:
as §1

Assay [3] deals with Trypanosoma cruzi. Nature of the assay: Antitrypanosomal activity against Trypanosoma cruzi Y infected in CD4+ T-lymphocyte knockout C57BL/6 mouse assessed as reactivation of parasite in mouse at 20 mg/kg/day, po administered twice daily for 20 consecutive days measured 60 days post infection. The class given is functional, organism-based. An outline of the steps: (§2)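 Ip infection was 5,000 Y-strain blood trypomastigotes. From 4 dpi mice got 20 mg/kg/day orally in two daily doses (2% methylcellulose/0.5% Tween 80) for 20 days. Fresh tail blood was examined microscopically, daily from 4–16 dpi and every other day to 60 dpi. Reactivation was scored as return of patent parasitemia after treatment. Parasitemia curves were compared by Mann-Whitney.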

The subject of assay [4] is Trypanosoma cruzi. Nature of the assay: Antitrypanosomal activity against Trypanosoma cruzi Y infected in CD8+ T-lymphocyte knockout C57BL/6 mouse assessed as occurrence of subpatent level of parasitemia at 100 mg/kg/day, po administered once daily for 20 consecutive days measured 60 days post infection. The class given is functional, organism-based. The essentials:
as §1

The subject of assay [5] is Trypanosoma cruzi. Nature of the assay: Antitrypanosomal activity against Trypanosoma cruzi Y infected in B-lymphocyte knockout C57BL/6 mouse assessed as mean survival time at 100 mg/kg/day, po administered once daily for 20 consecutive days measured 60 days post infection. The class given is functional. The essentials:
(§3)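 Mice were infected ip with 5,000 blood trypomastigotes of the Y strain, kept by serial passage in Swiss-Webster mice. From 4 dpi they got 100 mg/kg/day orally once daily for 20 consecutive days, dissolved in water with gum arabic. Survival was followed to 60 dpi, with mean survival time and survival rate taken. Untreated and vehicle-treated infected mice served as controls. Rates compared by chi-square with Bonferroni.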

Assay [6] has as its system Trypanosoma cruzi. Nature of the assay: Antitrypanosomal activity against Trypanosoma cruzi Y infected in C57BL/6 mouse assessed as increase in survival of mouse at 100 mg/kg/day, po administered once daily for 20 consecutive days measured 60 days post infection. The class given is functional. As to conditions: 1440 h. An outline of the steps:
as §3

Assay [7] deals with Trypanosoma cruzi. Nature of the assay: Antitrypanosomal activity against Trypanosoma cruzi Y infected in CD8+ T-lymphocyte knockout C57BL/6 mouse assessed as occurrence of low level of circulating parasites at 100 mg/kg/day, po administered once daily for 20 consecutive days measured 15 days after the end of treatment.
Assay [8] concerns Trypanosoma cruzi. Nature of the assay: Antitrypanosomal activity against Trypanosoma cruzi Y infected in CD4+ T-lymphocyte knockout C57BL/6 mouse assessed as occurrence of subpatent parasitemia level in mouse at 20 mg/kg/day, po administered twice daily for 20 consecutive days measured 4 to 24 days post infection. The class given is functional, organism-based. An outline of the steps:
as §2

For assay [9], the system named is Trypanosoma cruzi. Nature of the assay: Antitrypanosomal activity against Trypanosoma cruzi Y infected in CD8+ T-lymphocyte knockout C57BL/6 mouse assessed as increase in survival of mouse at 100 mg/kg/day, po administered once daily for 20 consecutive days measured 60 days post infection. The class given is functional. As to conditions: 1440 h. The essentials: as §3

In assay [10] the test system is Trypanosoma cruzi. Nature of the assay: Antitrypanosomal activity against Trypanosoma cruzi Y infected in CD4+ T-lymphocyte knockout C57BL/6 mouse assessed as occurrence of subpatent parasitemia level in mouse at 100 mg/kg/day, po administered once daily for 20 consecutive days measured 4 to 24 days post infection. The class given is functional, organism-based. An outline of the steps: as §1

In assay [11] the test system is Trypanosoma cruzi. Nature of the assay: Antitrypanosomal activity against Trypanosoma cruzi Y infected in CD8+ T-lymphocyte knockout C57BL/6 mouse assessed as cure rate in mouse at 100 mg/kg/day, po administered once daily for 20 consecutive days measured 60 days post infection. The class given is functional. The essentials:
(§4)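 Mice infected ip with 5,000 blood trypomastigotes (Y strain kept by serial passage in Swiss-Webster mice). Oral dosing started day 4 post-infection and ran 20 consecutive days, drug dissolved in water with gum arabic. Fresh tail blood was examined microscopically daily days 4–16, then every other day to day 60. Parasitemia-negative mice were bled at day 60 by orbital sinus, 0.5 ml into two tubes of LIT medium, 28°C for 30–60 days, then examined microscopically. Cure meant negative fresh blood plus negative hemoculture. Rates were compared by chi-square with Bonferroni.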

The test system of assay [12] is Trypanosoma cruzi. Nature of the assay: Antitrypanosomal activity against Trypanosoma cruzi Y infected in CD8+ T-lymphocyte knockout C57BL/6 mouse assessed as occurrence of subpatent level of parasitemia at 20 mg/kg/day, po administered twice daily for 20 consecutive days measured 60 days post infection. The class given is functional, organism-based. An outline of the steps:
as §2

Assay [13] relates to Trypanosoma cruzi. Nature of the assay: Antitrypanosomal activity against Trypanosoma cruzi Y infected in C57BL/6 mouse assessed as cure rate in mouse at 100 mg/kg/day, po administered once daily for 20 consecutive days measured 60 days post infection. The class given is functional. The essentials: as §4
The test system of assay [14] is Trypanosoma cruzi. Nature of the assay: Antitrypanosomal activity against Trypanosoma cruzi Y infected in CD4+ T-lymphocyte knockout C57BL/6 mouse assessed as cure rate in mouse at 100 mg/kg/day, po administered once daily for 20 consecutive days measured 60 days post infection. The class given is functional. The essentials:
as §4

Assay [15] relates to Trypanosoma cruzi. Nature of the assay: Antitrypanosomal activity against Trypanosoma cruzi Y infected in B-lymphocyte knockout C57BL/6 mouse assessed as cure rate in mouse at 100 mg/kg/day, po administered once daily for 20 consecutive days measured 60 days post infection. The class given is functional. The essentials: as §4
In assay [16] the test system is Trypanosoma cruzi. Nature of the assay: Antitrypanosomal activity against Trypanosoma cruzi Y infected in CD4+ T-lymphocyte knockout C57BL/6 mouse assessed as increase in survival of mouse at 100 mg/kg/day, po administered once daily for 20 consecutive days measured 60 days post infection. The settings on record: 1440 h. The class given is functional. An outline of the steps: as §3

Assay [17] concerns Trypanosoma cruzi. Nature of the assay: Antitrypanosomal activity against Trypanosoma cruzi Y infected in C57BL/6 mouse assessed as mean survival time at 100 mg/kg/day, po administered once daily for 20 consecutive days measured 60 days post infection. The class given is functional. An outline of the steps:
as §3

Assay [18] relates to Trypanosoma cruzi. Nature of the assay: Antitrypanosomal activity against Trypanosoma cruzi Y infected in CD8+ T-lymphocyte knockout C57BL/6 mouse assessed as mean survival time at 100 mg/kg/day, po administered once daily for 20 consecutive days measured 60 days post infection. The class given is functional. The essentials: as §3
Assay [19] relates to Trypanosoma cruzi. Nature of the assay: Antitrypanosomal activity against Trypanosoma cruzi Y infected in CD4+ T-lymphocyte knockout C57BL/6 mouse assessed as reactivation of parasite in mouse at 100 mg/kg/day, po administered once daily for 20 consecutive days measured 60 days post infection. The class given is functional, organism-based. The essentials:
as §1

The subject of assay [20] is Trypanosoma cruzi. Nature of the assay: Antitrypanosomal activity against Trypanosoma cruzi Y infected in CD4+ T-lymphocyte knockout C57BL/6 mouse assessed as mean survival time at 100 mg/kg/day, po administered once daily for 20 consecutive days measured 60 days post infection. The class given is functional. An outline of the steps:
as §3

Assay [21] relates to Trypanosoma cruzi. Nature of the assay: Antitrypanosomal activity against Trypanosoma cruzi Y infected in B-lymphocyte knockout C57BL/6 mouse assessed as increase in survival of mouse at 100 mg/kg/day, po administered once daily for 20 consecutive days measured 60 days post infection. The class given is functional. As to conditions: 1440 h. An outline of the steps: as §3
For assay [22], the system named is Trypanosoma cruzi. Nature of the assay: Antitrypanosomal activity against Trypanosoma cruzi Y infected in CD8+ T-lymphocyte knockout C57BL/6 mouse assessed as number of mouse with reactivated parasite at 100 mg/kg/day, po administered once daily for 20 consecutive days measured 60 days post infection. The class given is functional. An outline of the steps:
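Mice infected ip with 5,000 Y-strain blood trypomastigotes. From day 4 they were given drug orally in water with gum arabic for 20 days. Reactivation was scored as reappearance of circulating parasites after treatment ended, seen by microscopy of fresh tail blood. Sampling was daily from day 4 to 16 and then every other day up to day 60.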

In the case of `O=C(Cn1ccnc1[N+](=O)[O-])NCc1ccccc1` [BENZNIDAZOLE], the result in assay [1], in assay [2], in [3] and in assay [19] was inactive. The result in assay [4], in assay [7], in assay [8], in assay [10] and in assay [12] was Active. Moreover, the MST is 59.3 days in assay [5], over 60 days in assay [17], 58.8 days in assay [18] and 53.7 days in [20]. Moreover, the survival at 100 mg/kg/day in assay [6] was determined as 100%; in assay [9] it was 86%; in assay [16], 6%; in assay [21] it was 67%. Moreover, the Activity came out at 66% in assay [11]; 86% in assay [13]; 0% in assay [14]; 22% in assay [15]; 22% in assay [22].
